This note sets out measurements from ChEMBL document CHEMBL1125898, “Synthesis and biological activity of 2'-deoxy-4'-thio pyrimidine nucleosides” (J Med Chem, 1991).

Assay [1] concerns HEp-2. The experiment in a line: The concentration required to produce a 50% inhibition of clone formation in human epidermoid carcinoma H-Ep-2 cells. Format: functional, cell-based.
The subject of the next assay is CCRF-CEM. The assay can be described thus: The concentration required to inhibit cell growth to 50% of untreated controls in human T-cell leukemia CCRF-CEM cells. Format: functional, cell-based.
Assay [2] relates to L1210. The experiment in a line: The concentration required to produce a 50% reduction in the rate of cell proliferation in murine leukemia L1210 cells. As to conditions: Mus musculus; call rule not given here. Format: functional, cell-based.
The subject of assay [3] is HEp-2. The assay can be described thus: The concentration required to produce a 50% inhibition of clone formation in human epidermoid carcinoma H-Ep-2 cells; NA=no cytotoxicity at 160 uM. The assay is classed as functional, cell-based. An outline of the steps:
(§1)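 Highest concentration tested was 160 μM. IC50 is the concentration giving a 50% inhibition of clone formation (H-Ep-2) or a 50% reduction in the rate of cell proliferation (L1210).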

Assay [4] has as its system L1210. The experiment in a line: The concentration required to produce a 50% reduction in the rate of cell proliferation in murine leukemia L1210 cells; NA=no cytotoxicity at 160 uM. Format: functional, cell-based, Mus musculus. An outline of the steps: as §1

A word on the IC50: it is the midpoint of a concentration-inhibition curve. Higher therefore signals weaker potency. Consider `Nc1ccn(C2C[C@H](O)[C@@H](CO)S2)c(=O)n1` (stereo not given in full), for which the half-maximal inhibitory concentration (IC50) is < 200 nM with HEp-2 [1], 3500 nM with CCRF-CEM and 1000 nM in the assay with L1210 [2].

As for `O=c1ccn([C@H]2C[C@H](O)[C@@H](CO)S2)c(=O)[nH]1`, the half-maximal inhibitory concentration (IC50) came out at 2100 nM with HEp-2 [1], 4000 nM in the assay with CCRF-CEM and 2700 nM in the assay with L1210 [2].

As to `O=c1ccn(C2CC(O)C(CO)S2)c(=O)[nH]1` (stereo not given), the IC50 result in the assay on HEp-2 [3] and with L1210 [4] was “Not Active” throughout.

As to `Cc1cn([C@@H]2C[C@H](O)[C@@H](CO)S2)c(=O)[nH]c1=O`, the values for the half-maximal inhibitory concentration (IC50) in the assay with HEp-2 [1] and in the assay on L1210 [2] were 25000 nM and 66000 nM, respectively.

For `Nc1ccn([C@H]2C[C@H](O)[C@@H](CO)S2)c(=O)n1` [4'-THIO-2'-DEOXYCYTIDINE], the IC50 in the assay with HEp-2 [1] is < 200 nM; with L1210 [2] it was 1200 nM.

As to `Cc1cn([C@H]2C[C@H](O)[C@@H](CO)S2)c(=O)[nH]c1=O` [4'-THIOTHYMIDINE], the IC50 amounted to 140 nM in the assay with HEp-2 [1], 670 nM in the assay with CCRF-CEM and 120 nM with L1210 [2].
